Reference: ChEMBL document CHEMBL5576140, “Computational Design of Pore-Forming Peptides with Potent Antimicrobial and Anticancer Activities” (J Med Chem, 2024)
The source made the active and inactive calls.

Legend:
[1] = system: Staphylococcus aureus; assay: Antimicrobial activity against Staphylococcus aureus NE934 harboring single transposon insertion mutation in staphopain B at 30 uM incubated for 18 hrs relative to control; format: functional
Procedure, shortened: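 CA-MRSA USA300 LAC derivative JE2 and single transposon insertion mutants derived from JE2, each lacking an extracellular protease gene, were exposed to peptides up to 30 μM. The read-out was percent growth inhibition. Peptides were dissolved in PBS, and tests were run in triplicate.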

[2] = Toxicity against reconstructed human skin model assessed as tissue viability at 50 uM incubated for 1 hr followed by compound washout measured after 42 hrs by MTT assay; format: tissue-based, Skin of body; conditions: read-out: Activity
Procedure, shortened: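 Reconstructed human epidermis with stratum corneum, per OECD TG 439 skin irritation guideline. Tissues exposed 1 h to peptide at 50 μM, then 42 h post-treatment incubation. Viability read by MTT. Controls were SDS and melittin.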

[3] = system: Mus musculus; assay: Induction of wound healing activity in immunosuppressed Balb/c mouse excisional dorsal wound infection model infected with Acinetobacter baumannii NCTC 13301 assessed as reduction in wound expansion at about 10 mg/kg treated for 7 days once daily; format: functional, organism-based; conditions: time 7.0 day
[4] = system: Mus musculus; assay: Induction of wound healing activity in immunosuppressed Balb/c mouse excisional dorsal wound infection model infected with Acinetobacter baumannii NCTC 13301 assessed as closed wound at about 10 mg/kg treated for 7 days once daily measured after 20 days; format: functional, organism-based; conditions: time 20.0 day
[5] = system: Mus musculus; assay: Induction of wound healing activity in immunosuppressed Balb/c mouse excisional dorsal wound infection model infected with Acinetobacter baumannii NCTC 13301 assessed as area of serocellular crust at about 10 mg/kg treated for 7 days once daily measured after 20 days; format: functional; conditions: time 20 day
[6] = system: Klebsiella pneumoniae; assay: Depolarization of cytoplasmic membrane in Klebsiella pneumoniae ATCC 13883 at MIC measured for 45 mins by DiSC3-(5) dye based assay; format: functional, organism-based
Procedure, shortened: (§1)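 Bacteria loaded with membrane-potential dye DiSC3-(5), then treated with peptide at its MIC for the respective strain; depolarization read as rise in dye fluorescence; polymyxin B and levofloxacin as reference antibiotics.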

[7] = system: Pseudomonas aeruginosa; assay: Depolarization of cytoplasmic membrane in Pseudomonas aeruginosa PAO1 at MIC measured for 45 mins by DiSC3-(5) dye based assay; format: functional, organism-based; procedure, shortened: as §1
[8] = system: Klebsiella pneumoniae; assay: Induction of outer membrane permeabilization in Klebsiella pneumoniae ATCC 13883 measured for 20 mins by NPN uptake assay; format: functional, organism-based
Procedure, shortened: (§2)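 Outer-membrane permeabilization of Gram-negative bacteria read as rise in fluorescence of the lipophilic dye NPN, which enters only when outer-membrane integrity is compromised. Peptides applied at their MIC against the respective strain; polymyxin B and levofloxacin as reference antibiotics. Triplicates.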

[9] = system: Pseudomonas aeruginosa; assay: Induction of outer membrane permeabilization in Pseudomonas aeruginosa PAO1 measured for 20 mins by NPN uptake assay; format: functional, organism-based; procedure, shortened: as §2
[10] = system: Escherichia coli; assay: Induction of outer membrane permeabilization in Escherichia coli ATCC 11775 measured for 20 mins by NPN uptake assay; format: functional, organism-based
[11] = system: NCI-H460; assay: Anti-cancer activity against human NCI-H460 cells incubated for 72 hrs by Cell Titer Glo assay; format: functional, cell-based; conditions: NCI-H460, 72 h
[12] = system: HCT-116; assay: Anti-cancer activity against human HCT-116 cells incubated for 72 hrs by Cell Titer Glo assay; format: functional, cell-based; conditions: HCT-116, 72 h
[13] = system: K562; assay: Anti-cancer activity against human K562 cells incubated for 72 hrs by Cell Titer Glo assay; format: functional, cell-based; conditions: K562, 72 h
[14] = system: MDA-MB-231; assay: Anti-cancer activity against human MDA-MB-231 cells incubated for 72 hrs by Cell Titer Glo assay; format: functional, cell-based; conditions: MDA-MB-231, 72 h
[15] = system: MDA-MB-435; assay: Anti-cancer activity against human MDA-MB-435 cells incubated for 72 hrs by Cell Titer Glo assay; format: functional, cell-based; conditions: MDA-MB-435, 72 h
[16] = system: MOLT-4; assay: Anti-cancer activity against human MOLT-4 cells incubated for 72 hrs by Cell Titer Glo assay; format: functional, cell-based; conditions: MOLT-4, 72 h
[17] = system: PC-3; assay: Anti-cancer activity against human PC-3 cells incubated for 72 hrs by Cell Titer Glo assay; format: functional, cell-based; conditions: PC-3, 72 h
[18] = system: SW-620; assay: Anti-cancer activity against human SW620 cells incubated for 72 hrs by Cell Titer Glo assay; format: functional, cell-based; conditions: SW-620, 72 h
[19] = system: U-251; assay: Anti-cancer activity against human U-251MG cells incubated for 72 hrs by Cell Titer Glo assay; format: functional, cell-based; conditions: U-251, 72 h
[20] = system: MOLM-13; assay: Anti-cancer activity against human MOLM-13 cells incubated for 24 hrs by WST assay; format: functional, cell-based; conditions: MOLM-13, 24 h
[21] = Anti-cancer activity against human MEC-1 cells incubated for 24 hrs by WST assay; format: functional, cell-based; conditions: MEC1, 24 h
[22] = system: SUD4; assay: Anti-cancer activity against human SU-DHL-4 cells incubated for 24 hrs by WST assay; format: functional, cell-based; conditions: SU-DHL-4, 24 h
[23] = system: K562; assay: Anti-cancer activity against human K562 cells at 10 uM incubated for 30 mins; format: functional, cell-based
[24] = system: HL-60; assay: pH-dependent anticancer activity against human HL-60 cells in RPMI medium at 10 uM incubated for 1 hr; format: functional, cell-based
Procedure, shortened: (§3)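 Cells cultured in RPMI, DMEM or PBS, each adjusted to pH 8, 7 or 6, plus one unadjusted (~7.6). Peptide at 10 μM for only 1 h, to limit pH drift from CO₂-bicarbonate buffering. Cell viability read. Controls were melittin, ampicillin and PBS. Two independent repetitions; effects analysed by ANOVA.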

[25] = system: HL-60; assay: pH-dependent anticancer activity against human HL-60 cells in DMEM medium at 10 uM incubated for 1 hr; format: functional, cell-based; procedure, shortened: as §3
[26] = system: HL-60; assay: pH-dependent anticancer activity against human HL-60 cells in PBS medium at 10 uM incubated for 1 hr; format: functional, cell-based; procedure, shortened: as §3
[27] = system: K562; assay: pH-dependent anticancer activity against human K562 cells in RPMI medium at 10 uM incubated for 1 hr; format: functional, cell-based; procedure, shortened: as §3
[28] = system: K562; assay: pH-dependent anticancer activity against human K562 cells in DMEM medium at 10 uM incubated for 1 hr; format: functional, cell-based; procedure, shortened: as §3
[29] = system: HCT-116; assay: pH-dependent anticancer activity against human HCT-116 cells in RPMI medium at 10 uM incubated for 1 hr; format: functional, cell-based; procedure, shortened: as §3
[30] = system: HCT-116; assay: pH-dependent anticancer activity against human HCT-116 cells in DMEM medium at 10 uM incubated for 1 hr; format: functional, cell-based; procedure, shortened: as §3
[31] = system: HCT-116; assay: pH-dependent anticancer activity against human HCT-116 cells in PBS medium at 10 uM incubated for 1 hr; format: functional, cell-based; procedure, shortened: as §3
[32] = system: MCF7; assay: pH-dependent anticancer activity against human MCF7 cells in PBS medium at 10 uM incubated for 1 hr; format: functional, cell-based; procedure, shortened: as §3
[33] = system: MCF7; assay: Induction of apoptosis in human MCF7 cells in DMEM medium at pH 6 assessed as increase in cleaved capase-3 level at 5 uM; format: functional, cell-based
Procedure, shortened: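 MCF-7 cells treated with peptides at pH 6; apoptosis detected by immunoblotting for cleaved PARP and cleaved caspase-3.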

[34] = system: B cell; assay: Cytotoxicity against human B-lymphocytes assessed as deleterious effect upto 50 uM by flow cytometry; format: toxicity, cell-based
Procedure, shortened: (§4)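 Whole blood from a healthy donor treated with peptides up to 50 μM; effect on B and T lymphocytes, granulocytes and monocytes assessed.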

[35] = system: T-cell line; assay: Cytotoxicity against human T-lymphocytes assessed as deleterious effect upto 50 uM by flow cytometry; format: toxicity, cell-based; procedure, shortened: as §4
[36] = system: Monocyte; assay: Cytotoxicity against human monocytes assessed as deleterious effect upto 50 uM by flow cytometry; format: toxicity, cell-based; procedure, shortened: as §4

H-KKKKLKKILKKLFQFINQLDNQLQDIKQNK-NH2
≤ 10000 nM: IC50 [20] | IC50 [21] | IC50 [22]
1000 nM: IC50 [11] | IC50 [12] | IC50 [13] | IC50 [14] | IC50 [15] | IC50 [16] | IC50 [17] | IC50 [18] | IC50 [19]
Non-Toxic: Activity [34] | Activity [35] | Activity [36]
< 45%: inhibition at 30 µM [1]
100%: viability at 1 h, 50 µM [2]
<10 mm2: Activity [5]
active: Activity [3] | Activity [4] | Activity [6] | Activity [7] | Activity [8] | Activity [9] | Activity [10] | Activity [23] | Activity [24] | Activity [25] | Activity [26] | Activity [27] | Activity [28] | Activity [29] | Activity [30] | Activity [31] | Activity [32] | Activity [33]
